Results as given in ChEMBL document CHEMBL4425092, “ent-Labdane Diterpenoids from the Aerial Parts of Eupatorium obtusissmum” (2016).

How the values were obtained:
Type in all cases: functional
[1] = system: HeLa; assay: Antiproliferative activity against human HeLa cells after 48 hrs by sulforhodamine B assay
How it was run: (§1)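 Cells seeded at 2500 per well and treated from day 1 after plating for 48 h, in triplicate, at dilutions over 0.001–100 μM. Stocks were made in DMSO at 400× the top final concentration, and vehicle controls received 0.25% v/v DMSO. Cells were fixed with ice-cold TCA for 60 min at 4 °C, then stained with SRB. OD was read at 530 nm, corrected for medium-only background, and GI50 was calculated by NCI formulas.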

[2] = system: HBL-100; assay: Antiproliferative activity against human HBL100 cells after 48 hrs by sulforhodamine B assay; settings: HBL-100, 48 h; how it was run: as §1
[3] = system: A549; assay: Antiproliferative activity against human A549 cells after 48 hrs by sulforhodamine B assay; settings: A549, 48 h; how it was run: as §1
[4] = system: SW1573; assay: Antiproliferative activity against human SW1573 cells after 48 hrs by sulforhodamine B assay; settings: SW1573, 48 h
How it was run: (§2)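 Plating was at 5000 cells per well, with 48 h drug exposure starting on day 1, in triplicate, at dilutions spanning 0.001–100 μM. DMSO stocks were 400× the top final concentration, and vehicle controls received 0.25% v/v DMSO. Cells were fixed with cold TCA for 60 min at 4 °C, and growth was measured by SRB. Absorbance at 530 nm was corrected for medium-only blank wells, and GI50 was derived by NCI formulas.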

[5] = system: T47D; assay: Antiproliferative activity against human T47D cells after 48 hrs by sulforhodamine B assay; how it was run: as §2
[6] = system: WiDr; assay: Antiproliferative activity against human WiDr cells after 48 hrs by sulforhodamine B assay; how it was run: as §2

GI50 [1] [µM]	GI50 [3] [µM]	GI50 [4] [µM]	GI50 [5] [µM]	SMILES	GI50 [2] [µM]	GI50 [6] [µM]
62	59	> 100	> 100	C=C1CC[C@@H]2C(C)(C)[C@H](O)CC[C@@]2(C)[C@@H]1C[C@H]1OC(=O)C=C1C	> 100	> 100
> 100	> 100	> 100	> 100	CC1=CC(=O)O[C@H]1C[C@@H]1[C@@H](C)C(=O)C[C@@H]2C(C)(C)[C@@H](O)CC[C@@]12C	> 100	> 100
62	44	> 100	> 100	C=C1CC[C@@H]2C(C)(C)[C@@H](O)CC[C@@]2(C)[C@@H]1C[C@H]1OC(=O)C=C1C	> 100	> 100
> 100	> 100	> 100	> 100	CC1=CC(=O)O[C@@H]1C[C@@H]1[C@@H](C)C(=O)C[C@@H]2C(C)(C)[C@H](O)CC[C@@]12C	> 100	> 100
> 100	> 100	> 100	> 100	CC1=CC(=O)O[C@@H]1C[C@@H]1[C@@H](C)C(=O)C[C@@H]2C(C)(C)[C@@H](O)CC[C@@]12C	> 100	> 100
3	0.7	15	22	COc1cc([C@@H]2c3cc4c(cc3[C@@H](O[C@@H]3O[C@@H]5CO[C@@H](C)O[C@H]5[C@H](O)[C@H]3O)[C@H]3COC(=O)[C@H]23)OCO4)cc(OC)c1O [ETOPOSIDE]	2.3	23
19	23	57	24	C=C1[C@@H](OC(C)=O)C[C@@H]2C(C)(C)[C@@H](O)CC[C@@]2(C)[C@@H]1C[C@H]1OC(=O)C=C1C	35	32
